What was measured:
BHK-21 [1] = experiment: Cytotoxicity against hamster BHK21 cells expressing MRP1 after 96 hrs by MTT assay; assay type: functional, cell-based; settings: Mesocricetus auratus, BHK-21, 96 h
Outline: (§1)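 Cells plated at 1.0 × 10⁴/well and grown 17 h, then exposed to compound diluted in complete medium (0.5% DMSO) for 96 h at 37 °C, 5% CO₂. MTT at 0.5 mg/mL added for 4 h, dye removed, formazan dissolved in isopropanol, absorbance read at 570 nm. IC50 taken from sigmoidal fits of triplicate dose–response curves.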

BHK-21 [2] = experiment: Cytotoxicity against hamster BHK21 cells after 96 hrs by MTT assay; assay type: functional, cell-based; settings: Mesocricetus auratus, BHK-21, 96 h; outline: as §1
[3] = target: T1, Multidrug resistance-associated protein 1 (Homo sapiens, UniProt P33527); experiment: Inhibition of MRP1 expressed in hamster BHK21 cells assessed as reduction of GSH efflux at 5 uM after up to 50 to 60 mins; assay type: cell-based; settings: bhk-21, 5 µM
Outline: (§2)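 Cells from the MRP1-transfected BHK-21 line (kept under methotrexate) were seeded at 1.0 × 10⁵/well, grown 17 h, then given 5 µM compound (DMSO ≤0.5%) for 10–120 min. Cells were washed in cold PBS and lysed in 0.1% Triton X-100. Total glutathione was measured by DTNB/NADPH/GSH reductase recycling (A412 kinetic, 2 min) and normalized to Bradford protein. Residual GSH is expressed as % of untreated cells; time to 50% loss is reported; triplicates.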

[4] = target: T1, Multidrug resistance-associated protein 1; experiment: Inhibition of MRP1 expressed in hamster BHK21 cells assessed as reduction of GSH efflux at 5 uM after up to 120 mins; assay type: cell-based; settings: bhk-21, 2 h; outline: as §2

T1 sequence (P33527 whole entry): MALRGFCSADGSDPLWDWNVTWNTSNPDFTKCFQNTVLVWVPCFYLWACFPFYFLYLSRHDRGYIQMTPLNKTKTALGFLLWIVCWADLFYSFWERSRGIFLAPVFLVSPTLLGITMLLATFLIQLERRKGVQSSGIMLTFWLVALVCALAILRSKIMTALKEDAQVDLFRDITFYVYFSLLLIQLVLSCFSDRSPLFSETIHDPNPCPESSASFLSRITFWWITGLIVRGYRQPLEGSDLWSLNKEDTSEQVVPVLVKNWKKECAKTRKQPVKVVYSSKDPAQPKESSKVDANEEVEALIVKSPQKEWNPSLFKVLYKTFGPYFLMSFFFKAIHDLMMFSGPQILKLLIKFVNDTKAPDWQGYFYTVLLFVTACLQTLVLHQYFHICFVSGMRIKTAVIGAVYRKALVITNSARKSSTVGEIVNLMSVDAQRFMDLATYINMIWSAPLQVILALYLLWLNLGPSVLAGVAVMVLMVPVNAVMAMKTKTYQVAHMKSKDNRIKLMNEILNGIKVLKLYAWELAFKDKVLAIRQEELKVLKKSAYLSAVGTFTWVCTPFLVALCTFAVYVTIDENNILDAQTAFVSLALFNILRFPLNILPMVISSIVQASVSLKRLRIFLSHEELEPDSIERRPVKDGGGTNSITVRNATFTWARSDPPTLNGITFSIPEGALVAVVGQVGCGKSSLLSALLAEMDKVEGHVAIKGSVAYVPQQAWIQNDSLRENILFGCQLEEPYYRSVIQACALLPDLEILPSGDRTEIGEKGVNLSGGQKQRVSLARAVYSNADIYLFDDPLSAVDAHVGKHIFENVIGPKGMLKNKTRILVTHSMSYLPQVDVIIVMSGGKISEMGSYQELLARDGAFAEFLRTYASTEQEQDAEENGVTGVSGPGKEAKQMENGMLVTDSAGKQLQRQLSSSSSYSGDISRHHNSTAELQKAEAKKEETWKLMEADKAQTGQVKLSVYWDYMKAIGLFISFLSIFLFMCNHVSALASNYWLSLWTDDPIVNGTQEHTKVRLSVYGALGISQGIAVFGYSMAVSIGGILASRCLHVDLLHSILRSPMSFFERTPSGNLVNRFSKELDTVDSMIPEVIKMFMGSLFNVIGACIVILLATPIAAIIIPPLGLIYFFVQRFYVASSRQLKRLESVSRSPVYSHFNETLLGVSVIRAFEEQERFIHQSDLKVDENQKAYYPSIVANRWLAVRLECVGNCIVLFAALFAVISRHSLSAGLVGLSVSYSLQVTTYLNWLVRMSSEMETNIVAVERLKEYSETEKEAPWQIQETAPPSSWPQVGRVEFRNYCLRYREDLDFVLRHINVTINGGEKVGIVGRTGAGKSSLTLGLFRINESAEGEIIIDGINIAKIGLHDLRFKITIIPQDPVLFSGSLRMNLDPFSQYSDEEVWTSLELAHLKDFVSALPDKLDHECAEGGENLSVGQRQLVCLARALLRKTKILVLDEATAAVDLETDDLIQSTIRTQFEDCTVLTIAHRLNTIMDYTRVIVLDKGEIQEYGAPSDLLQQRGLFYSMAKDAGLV

| inhibition (INH) [3] | inhibition (INH) [4] | SMILES | IC50 (BHK-21 [1]) [µM] | IC50 (BHK-21 [2]) [µM] |
| --- | --- | --- | --- | --- |
|  |  | COc1ccc(C(C#N)(CCCN(C)Cc2cc(I)c(O)c(I)c2)C(C)C)cc1OC (configuration not stated) | 6.6 | 27.4 |
| Not Active |  | COc1ccc(C(C#N)(CCCN(C)CCCc2ccc(O)cc2)C(C)C)cc1OC (configuration not stated) | 20.9 | ≥ 100 |
|  |  | COc1ccc(C(C#N)(CCCN(C)CCCc2ccc(O)c(I)c2)C(C)C)cc1OC (configuration not stated) | 9.3 | 9.4 |
|  |  | COc1ccc(C(C#N)(CCCN(C)CCCc2cc(I)c(O)c(I)c2)C(C)C)cc1OC (configuration not stated) | 6 | 33.1 |
| Not Active |  | COc1ccc(C(C#N)(CCCN(C)Cc2ccc(O)cc2)C(C)C)cc1OC (configuration not stated) | 6.6 | 28.5 |
|  |  | COc1ccc(C(C#N)(CCCN(C)Cc2ccc(O)c(I)c2)C(C)C)cc1OC (configuration not stated) | 13 | 14.1 |
|  |  | COc1ccc(C(C#N)(CCCNCCc2ccc(O)cc2)C(C)C)cc1OC (configuration not stated) | 38.1 | ≥ 100 |
|  |  | COc1ccc(C(C#N)(CCCNCCc2ccc(O)c(I)c2)C(C)C)cc1OC (configuration not stated) | 0.78 | 14.2 |
|  |  | COc1ccc(C(C#N)(CCCNCCc2cc(I)c(O)c(I)c2)C(C)C)cc1OC (configuration not stated) | 1.96 | 13.8 |
|  | Not Active | COc1ccc(CCN(C)CCCC(C#N)(c2ccc(OC)c(OC)c2)C(C)C)cc1 (configuration not stated) | 17.2 | 33.6 |
|  | Not Active | COc1ccc(CCN(C)CCCC(C#N)(c2ccc(OC)c(OC)c2)C(C)C)cc1I (configuration not stated) | 4.7 | 13 |
|  | Not Active | COc1ccc(C(C#N)(CCCN(C)CCc2cc(I)c(OC)c(I)c2)C(C)C)cc1OC (configuration not stated) | 1.7 | 8.9 |
|  |  | COc1ccc(C(C#N)(CCCN(C)CCc2ccc(O)cc2)C(C)C)cc1OC (configuration not stated) | 11.7 | 55.9 |
|  |  | COc1ccc(C(C#N)(CCCN(C)CCc2ccc(O)c(I)c2)C(C)C)cc1OC (configuration not stated) | 8.6 | 32.8 |
|  |  | COc1ccc(C(C#N)(CCCN(C)CCc2cc(I)c(O)c(I)c2)C(C)C)cc1OC (configuration not stated) | 1.1 | 54.7 |
|  |  | COc1ccc(CCN(C)CCCC(C#N)(c2ccc(OC)c(OC)c2)C(C)C)cc1OC (configuration not stated) [VERAPAMIL] | 10.6 | ≥ 100 |
